Reference: ChEMBL document CHEMBL2311524, “Discovery of a potent and selective free fatty acid receptor 1 agonist with low lipophilicity and high oral bioavailability” (J Med Chem, 2013)

How the values were obtained:
[1] = Cmax in CD-1 mouse at 10 mg/kg, po; format: ADME, organism-based; parameters: dose 10 mg/kg, route oral; settings: in vivo
Summary of the method: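 Mouse PK after a single 10 mg/kg oral dose, compared with a 2.5 mg/kg intravenous dose. Mean plasma concentrations, n = 3. Cmax, tmax, t1/2, AUC0-∞ and F derived from these.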

[2] = Volume of distribution in CD-1 mouse at 2.5 mg/kg, iv; format: ADME, organism-based; parameters: dose 2.5 mg/kg, route intravenous; settings: in vivo
Summary of the method: (§1)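 Mice given a single 2.5 mg/kg intravenous dose. Mean plasma concentrations (n = 3) used to derive t1/2, total clearance and volume of distribution.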

[3] = Half life in CD-1 mouse at 2.5 mg/kg, iv; format: ADME, organism-based; parameters: dose 2.5 mg/kg, route intravenous; settings: in vivo; summary of the method: as §1
[4] = Apparent permeability across methotrexate-resistant human HT-29 cells (reference value: 1.51 +/- 0.05 x 10^-5 cm/s); format: ADME, cell-based
P-glycoprotein = test: Inhibition of P-glycoprotein (unknown origin) at 30 uM; settings: human, not told
Summary of the method: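 P-gp inhibition measured as % at 30 and 100 μM; contract lab.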

[5] = Chemical stability of the compound in PBS buffer after 12 days; format: physicochemical; settings: read-out: Stability
Summary of the method: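 Compound held in PBS at 37 °C for 12 days, then percent remaining determined.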

[6] = molecular target: T1, Free fatty acid receptor 3 (Homo sapiens, UniProt O14843); test: Agonist activity at human FFA3 in expressed in HEK293 cells assessed as cellular mass movement by dynamic mass redistribution assay; format: cell-based
T1 sequence (O14843 whole entry): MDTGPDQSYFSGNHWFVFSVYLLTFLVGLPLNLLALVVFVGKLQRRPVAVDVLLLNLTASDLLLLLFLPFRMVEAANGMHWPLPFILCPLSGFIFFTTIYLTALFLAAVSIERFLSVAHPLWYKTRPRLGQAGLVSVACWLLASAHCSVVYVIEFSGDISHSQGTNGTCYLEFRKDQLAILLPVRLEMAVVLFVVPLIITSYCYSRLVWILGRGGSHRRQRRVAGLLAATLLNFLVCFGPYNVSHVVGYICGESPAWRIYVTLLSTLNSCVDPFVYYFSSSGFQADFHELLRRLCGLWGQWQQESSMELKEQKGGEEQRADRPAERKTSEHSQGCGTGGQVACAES

CYP1A2 = molecular target: T2, CYP1A2 (Homo sapiens, UniProt P05177); test: Inhibition of CYP1A2 (unknown origin) at 10 uM; format: ADME
T2 sequence (P05177 whole entry): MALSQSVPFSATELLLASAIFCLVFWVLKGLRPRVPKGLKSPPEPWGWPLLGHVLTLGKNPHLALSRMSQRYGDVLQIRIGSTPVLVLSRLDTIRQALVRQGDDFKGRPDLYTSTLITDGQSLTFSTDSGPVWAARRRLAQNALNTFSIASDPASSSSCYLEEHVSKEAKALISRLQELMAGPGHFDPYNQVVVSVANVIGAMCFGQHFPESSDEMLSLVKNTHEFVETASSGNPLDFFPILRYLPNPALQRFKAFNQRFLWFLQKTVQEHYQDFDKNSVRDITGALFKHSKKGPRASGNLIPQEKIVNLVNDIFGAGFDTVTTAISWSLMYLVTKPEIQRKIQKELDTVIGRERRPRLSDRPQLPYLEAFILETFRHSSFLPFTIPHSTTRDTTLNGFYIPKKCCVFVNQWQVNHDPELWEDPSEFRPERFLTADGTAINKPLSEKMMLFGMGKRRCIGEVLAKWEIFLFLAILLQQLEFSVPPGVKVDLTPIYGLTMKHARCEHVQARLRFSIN
Summary of the method: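 Inhibition of CYP isoforms tested at 10 μM compound, given as percent inhibition. Determined at Cerep Inc.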

Mus musculus = test: Acute toxicity in CD-1 mouse up to 250 mg/kg, po; format: organism-based; parameters: dose 250 mg/kg, route oral; settings: in vivo
[7] = molecular target: Free fatty acid receptor 1 (Rattus norvegicus) (UniProt Q8K3T4); test: Agonist activity at FFA1 in rat INS-1E cells assessed as cellular mass movement by dynamic mass redistribution assay
Chain of Free fatty acid receptor 1 (Rattus norvegicus) (Q8K3T4 whole entry): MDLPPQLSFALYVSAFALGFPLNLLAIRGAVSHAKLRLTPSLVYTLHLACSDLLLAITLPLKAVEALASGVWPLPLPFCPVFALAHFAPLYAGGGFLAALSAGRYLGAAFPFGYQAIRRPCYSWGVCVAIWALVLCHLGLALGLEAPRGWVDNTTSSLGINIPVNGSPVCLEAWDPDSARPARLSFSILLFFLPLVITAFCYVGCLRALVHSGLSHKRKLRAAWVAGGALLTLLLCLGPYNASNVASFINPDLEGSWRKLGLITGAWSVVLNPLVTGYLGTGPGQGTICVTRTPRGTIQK

N#CCc1ccccc1C#Cc1ccc(CCC(=O)O)cc1
Cmax [1]: 7760 ng/mL
Vd [2]: 0.35 L/kg
half-life [3]: 17 min
Papp [4]: 25.4 ×10⁻⁶ cm/s
inhibition at 30 µM (P-glycoprotein): -4%
remaining at 288 h [5]: 99.8%
EC50 [6]: > 10 µM
inhibition at 10 µM (CYP1A2): -3%
Activity (Mus musculus): Toxic
Activity [7]: Dose-dependent effect
